According to the M2OR odorant receptor database:

These molecules were tested against T1, OR1A1 (Homo sapiens) (UniProt Q9P1Q5). Details: stereoisomer not certain.
T1 sequence (whole entry): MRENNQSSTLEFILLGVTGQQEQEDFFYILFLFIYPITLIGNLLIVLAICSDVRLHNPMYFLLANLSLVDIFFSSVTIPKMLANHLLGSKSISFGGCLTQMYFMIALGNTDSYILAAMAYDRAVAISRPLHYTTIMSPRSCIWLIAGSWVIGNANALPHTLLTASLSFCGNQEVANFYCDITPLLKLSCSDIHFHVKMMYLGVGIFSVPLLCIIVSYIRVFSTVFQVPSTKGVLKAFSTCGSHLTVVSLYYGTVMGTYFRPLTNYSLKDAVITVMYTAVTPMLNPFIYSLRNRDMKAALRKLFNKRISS
Method in brief: (§1)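 Values were gathered from published papers (main text and supplementary material), with extra details requested from the original authors when needed, and checked for typos and inconsistencies. Each receptor–molecule pair is called responsive (active) if the original authors judged the measured signal statistically different from baseline, and non-responsive (inactive) otherwise. Assay methods varied by source, often transient mammalian cell-line luciferase assays. Recorded details include cell line, G-protein, co-transfected protein and tags.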

| SMILES | odorant receptor agonist call |
| --- | --- |
| ClC=CCl | inactive |
| C=CCOC(=O)Cc1ccccc1 | active |
| SCc1ccco1 | inactive |
| C=CCSSCC=C | inactive |
| CCC(Br)C(=O)O (centres undefined) | inactive |
| Cc1ccc(O)c(C)c1 | inactive |
| C=CCc1ccc(OC)cc1 | active |
| CCOC(=O)Cc1ccccc1 | active |
| C=CCc1ccccc1 | inactive |
| CCCCC(Br)C(=O)O (centres undefined) | inactive |
| CSSC | inactive |
| O=c1cc(O)c2ccccc2o1 | inactive |
| CCC1CCC(=O)O1 (centres undefined) | inactive |
| O=C([O-])Cc1ccccc1 | inactive |
| Cc1ccccc1O | inactive |
| COc1ccc(C=O)cc1 | inactive |
| CC(C=O)Cc1ccc2c(c1)OCO2 (centres undefined) | active |
| CCCCCCC(Br)C(=O)O (centres undefined) | inactive |
| CCCC(Br)C(=O)O (centres undefined) | inactive |
| Cc1c([N+](=O)[O-])c(C)c([N+](=O)[O-])c(C(C)(C)C)c1[N+](=O)[O-] | active |
| O=C(O)Cc1ccccc1 | inactive |

These molecules were tested against T2, OR1A2 (Homo sapiens) (UniProt Q9Y585). Details: stereoisomer not certain.
T2 sequence (whole entry): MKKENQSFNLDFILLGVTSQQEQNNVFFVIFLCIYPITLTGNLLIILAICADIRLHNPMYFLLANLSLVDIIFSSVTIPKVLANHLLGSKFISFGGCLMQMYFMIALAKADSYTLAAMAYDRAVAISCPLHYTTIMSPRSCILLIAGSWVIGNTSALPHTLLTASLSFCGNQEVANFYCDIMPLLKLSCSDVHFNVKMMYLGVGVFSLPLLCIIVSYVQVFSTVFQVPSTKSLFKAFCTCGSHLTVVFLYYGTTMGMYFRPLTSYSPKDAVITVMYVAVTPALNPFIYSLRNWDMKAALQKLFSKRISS
Method in brief: as §1

| SMILES | odorant receptor agonist call |
| --- | --- |
| ClC=CCl | inactive |
| C=CCOC(=O)Cc1ccccc1 | inactive |
| CCC(Br)C(=O)O (centres undefined) | inactive |
| CCCCC(Br)C(=O)O (centres undefined) | inactive |
| O=C([O-])Cc1ccccc1 | inactive |
| CC(C=O)Cc1ccc2c(c1)OCO2 (centres undefined) | active |
| CCCCCCC(Br)C(=O)O (centres undefined) | inactive |
| CCCC(Br)C(=O)O (centres undefined) | inactive |
| Cc1c([N+](=O)[O-])c(C)c([N+](=O)[O-])c(C(C)(C)C)c1[N+](=O)[O-] | inactive |

These molecules were tested against T3, OR1D2 (Homo sapiens) (UniProt P34982). Details: stereoisomer not certain.
T3 sequence (whole entry): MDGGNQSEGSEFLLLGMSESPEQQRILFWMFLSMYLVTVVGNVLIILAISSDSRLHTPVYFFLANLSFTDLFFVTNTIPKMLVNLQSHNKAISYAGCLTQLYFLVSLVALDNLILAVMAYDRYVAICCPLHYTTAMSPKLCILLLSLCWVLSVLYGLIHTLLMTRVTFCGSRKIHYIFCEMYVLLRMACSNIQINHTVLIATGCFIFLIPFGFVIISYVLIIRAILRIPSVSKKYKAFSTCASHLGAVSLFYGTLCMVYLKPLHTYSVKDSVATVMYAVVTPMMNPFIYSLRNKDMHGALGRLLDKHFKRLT
Method in brief: as §1

| SMILES | odorant receptor agonist call |
| --- | --- |
| C=CCOC(=O)Cc1ccccc1 | inactive |
| O=Cc1ccccc1 | inactive |
| O=CC=Cc1ccccc1 | inactive |
| CC(C=O)Cc1ccc2c(c1)OCO2 (centres undefined) | inactive |
